Data taken from ChEMBL document CHEMBL1221205, “Structural and mechanistic basis of penicillin-binding protein inhibition by lactivicins” (Nat Chem Biol, 2007).
pIC50: −log10 of the molar value. Values after ≈ are worked out from the molar mass of the structure shown.

What was measured:
Streptococcus pneumoniae [1] = assay: Ratio of MIC for penicillin-resistant Streptococcus pneumoniae 5204 to MIC for penicillin-sensitive Streptococcus pneumoniae R6; type: functional
Outline: (§1)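 Strains grown in Todd-Hewitt medium at 37 °C to OD600 0.3, then plated on Columbia blood agar with 5% horse blood containing LTV or PLTV at 0 to 100 µg ml-1. MIC taken as the concentration at visually determined growth arrest on plates. Ratio lines compare resistant-strain MIC with the R6 MIC obtained the same way.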

Streptococcus pneumoniae [2] = assay: Antibacterial activity against penicillin-resistant Streptococcus pneumoniae 38040505 […]; type: functional; outline: as §1
Streptococcus pneumoniae [3] = assay: Antibacterial activity against penicillin-resistant Streptococcus pneumoniae 38030509 […]; type: functional; outline: as §1
Streptococcus pneumoniae [4] = assay: Ratio of MIC for penicillin-resistant Streptococcus pneumoniae 38040505 to MIC for penicillin-sensitive Streptococcus pneumoniae R6; type: functional; outline: as §1
Streptococcus pneumoniae [5] = assay: Ratio of MIC for penicillin-resistant Streptococcus pneumoniae 38030509 to MIC for penicillin-sensitive Streptococcus pneumoniae R6; type: functional; outline: as §1
[6] = target: T1, Penicillin-binding protein 2x (Streptococcus pneumoniae serotype 4 (strain ATCC BAA-334 / TIGR4), UniProt P14677); assay: Inhibition of penicillin-resistant Streptococcus pneumoniae 5204 PBP2x after 120 mins by SDS-PAGE
Outline: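 PBP2x-5204 (0.8 µM) preincubated with LTV for 120 min, then remaining active PBP counterlabeled with 10 µM fluorescein-ampicillin for 40 min. Bands resolved by SDS-PAGE with fluorescence imaging; background subtracted. IC50 fitted from residual activity versus inhibitor concentration. Kinetic work at 30 °C in 10 mM sodium phosphate pH 7.0.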

Streptococcus pneumoniae [7] = assay: Antibacterial activity against penicillin-sensitive Streptococcus pneumoniae R6 […]; type: functional
Outline: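 Strain grown in Todd-Hewitt medium at 37 °C to OD600 0.3, then plated on Columbia blood agar with 5% horse blood containing compound at 0 to 100 µg ml-1. MIC taken as the concentration giving visible growth arrest on plates.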

Streptococcus pneumoniae [8] = assay: Ratio of MIC for penicillin-resistant Streptococcus pneumoniae 4790 to MIC for penicillin-sensitive Streptococcus pneumoniae R6; type: functional; outline: as §1
Streptococcus pneumoniae [9] = assay: Antibacterial activity against penicillin-resistant Streptococcus pneumoniae 5204 […]; type: functional; outline: as §1
Streptococcus pneumoniae [10] = assay: Antibacterial activity against penicillin-resistant Streptococcus pneumoniae 4790 […]; type: functional; outline: as §1
[11] = target: T1, Penicillin-binding protein 2x; assay: Inhibition of penicillin-resistant Streptococcus pneumoniae 5204 PBP2x after 60 mins by SDS-PAGE
Outline: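 PBP2x-5204 (0.8 µM) preincubated with PLTV for 60 min in 10 mM sodium phosphate pH 7.0, 30 °C, with 1% dimethylformamide. Residual active enzyme counterlabeled with 10 µM fluorescein-ampicillin for 40 min, then analyzed by SDS-PAGE and fluorescence. IC50 fitted from background-subtracted residual activity against inhibitor concentration.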

T1 sequence (P14677 whole entry, looked up): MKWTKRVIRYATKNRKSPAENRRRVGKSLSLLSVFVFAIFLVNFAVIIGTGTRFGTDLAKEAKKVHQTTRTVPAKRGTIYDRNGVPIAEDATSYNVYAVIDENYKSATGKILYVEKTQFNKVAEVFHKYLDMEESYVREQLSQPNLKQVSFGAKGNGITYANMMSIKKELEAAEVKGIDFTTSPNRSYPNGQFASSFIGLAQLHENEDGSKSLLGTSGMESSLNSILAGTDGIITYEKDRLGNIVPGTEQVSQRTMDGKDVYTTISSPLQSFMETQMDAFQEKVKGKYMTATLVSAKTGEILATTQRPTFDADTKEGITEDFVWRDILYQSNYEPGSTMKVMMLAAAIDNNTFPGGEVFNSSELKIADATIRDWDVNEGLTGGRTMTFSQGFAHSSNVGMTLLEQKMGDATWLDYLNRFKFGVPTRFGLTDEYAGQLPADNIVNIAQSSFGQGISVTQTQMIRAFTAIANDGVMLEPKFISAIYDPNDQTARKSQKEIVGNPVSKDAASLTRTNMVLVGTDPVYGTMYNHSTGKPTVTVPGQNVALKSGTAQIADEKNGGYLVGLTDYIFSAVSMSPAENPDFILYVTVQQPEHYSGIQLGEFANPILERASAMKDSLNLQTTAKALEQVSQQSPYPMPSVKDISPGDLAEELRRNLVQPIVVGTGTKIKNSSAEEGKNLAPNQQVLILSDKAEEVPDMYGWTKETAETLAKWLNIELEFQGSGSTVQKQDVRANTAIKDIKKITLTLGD

Row | Compound | Ratio (Streptococcus pneumoniae [1]) | MIC (Streptococcus pneumoniae [2]) | MIC (Streptococcus pneumoniae [3]) | Ratio (Streptococcus pneumoniae [4]) | Ratio (Streptococcus pneumoniae [5]) | pIC50 [6] | MIC (Streptococcus pneumoniae [7]) | Ratio (Streptococcus pneumoniae [8]) | MIC (Streptococcus pneumoniae [9]) | MIC (Streptococcus pneumoniae [10]) | pIC50 [11]
1 | CC(=O)NC1CON(C2(C(=O)O)CCC(=O)O2)C1=O (centres undefined) [LACTIVICIN] | 5 | 10 µg/mL (≈ 36.7 µM) | 20 µg/mL (≈ 73.5 µM) | 5 | 5 | 3.82 | 2 µg/mL (≈ 7.35 µM) | 5 | > 20 µg/mL | 20 µg/mL (≈ 73.5 µM) | 
2 | CC1(C)S[C@@H]2[C@H](NC(=O)Cc3ccccc3)C(=O)N2[C@H]1C(=O)O [PENICILLIN G] | 150 | 1.5 µg/mL (≈ 4.49 µM) | 2 µg/mL (≈ 5.98 µM) | 150 | 150 |  | 0.01 µg/mL (≈ 0.0299 µM) | 150 | 6 µg/mL (≈ 17.9 µM) | 1.5 µg/mL (≈ 4.49 µM) | 
3 | O=C(COc1ccccc1)N[C@H]1CON([C@@]2(C(=O)O)CCC(=O)O2)C1=O [PHENOXYACETYL LACTIVICIN] | 5.3 | 80 µg/mL (≈ 220 µM) | > 100 µg/mL | 5.3 | 5.3 |  | 15 µg/mL (≈ 41.2 µM) | 5.3 | 90 µg/mL (≈ 247 µM) | > 100 µg/mL | 5.10
